High-throughput results deposited in PubChem BioAssay by Broad Institute.
An excerpt weighted towards active compounds, which were near 2.8% of everything screened.
SR-BI uptake up = activators of SR-BI mediated HDL lipid uptake | CHO ldlA[mSR-BI] cells, DiI-HDL uptake fluorescence, 3 h; 100 = double the neutral-control signal | activation, % at 12.5 µM | hit rate 0.096% among 320,000;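 active = mean replicate activation of at least 60% and every replicate at or above 60%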;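 note: 0% = median plate neutral-control signal and 100% = twice that signal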
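Material – SR-BI-overexpressing, LDLR-lacking CHO cells · Medium – BSA-supplemented, HEPES-buffered Ham's F12, pH 7.4 · Doses – single concentration · Times – compound with DiI-HDL co-incubation, 3 h at 37 °C · Measured by – bottom-read fluorescence, 550/595 nm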
dFosB act-1 = activators of mouse delta FosB homodimer; P13346; purified delta FosB, TAMRA-CDK5 oligo fluorescence polarization; percent of positive-control signal above neutral wells; hit rate 0.99% among 340,000; activation, % at 25 µM;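 active = mean activation above about 17%, with every replicate also reaching it, limit read from the data, passing the limit was not always enough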
Target sequence (P13346 whole entry, looked up): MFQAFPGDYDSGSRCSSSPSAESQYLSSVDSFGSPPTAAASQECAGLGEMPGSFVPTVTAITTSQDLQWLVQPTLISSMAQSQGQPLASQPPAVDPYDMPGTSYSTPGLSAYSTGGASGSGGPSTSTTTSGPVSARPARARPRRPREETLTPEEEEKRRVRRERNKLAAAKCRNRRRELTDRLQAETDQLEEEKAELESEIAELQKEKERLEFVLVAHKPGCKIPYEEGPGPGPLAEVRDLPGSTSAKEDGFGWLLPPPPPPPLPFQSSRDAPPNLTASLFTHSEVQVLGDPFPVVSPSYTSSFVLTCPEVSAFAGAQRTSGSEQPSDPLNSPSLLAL
CAL PDZ FP-1 = CAL PDZ (human) peptide binding inhibition; Q9HD26; purified CAL PDZ, TMR-peptide fluorescence polarization, 1 h; inhibition, % at 24.9 µM; hit rate 0.92% among 300,000; AID 602252;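 active = mean inhibition of at least 30% with at least half of replicates also reaching 30%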;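 note: 0% = DMSO neutral control and 100% = excess unlabeled competitor peptide PRC23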
CAL PDZ FP-2 = human CAL PDZ-peptide interaction inhibition | Q9HD26 | purified CAL PDZ, TMR-peptide fluorescence polarization, 1 h | inhibition, % at 20 µM | hit rate 0.02% among 330,000;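 active = highest replicate inhibition of at least 40%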;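 note: plate controls were DMSO neutral control wells for no effect and unlabeled competitor peptide control wells for full effect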
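Read-out basis: mP drop reported as inhibition | Assay system: Tagged CAL PDZ protein CerCALP, purified | Benchmarks: Unlabelled peptide for full inhibition, DMSO wells as neutral | Schedule: 1 h incubation at room temperature before polarization reading | Buffer or medium: Sodium phosphate/NaCl buffer pH 7.4 with TCEP, IgG, Thesit | Doses: Single point, 20 µM | Measured by: Fluorescence polarization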
SR-BI DiI inh = inhibitors of mouse SR-BI mediated HDL lipid uptake | Q61009 | AID 488896 | hit rate 0.96% among 320,000 | inhibition, % at 12.5 µM | ldlA[mSR-BI] CHO cells, DiI-HDL uptake fluorescence, 3 h;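 active = mean replicate inhibition of at least 70% and a set share of replicates each scoring 70 or more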;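 note: 0% = median of neutral control wells and 100% = median of positive control wells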
dFosB act-2 = activators of mouse delta FosB homodimer DNA binding. 2,400 tested, under 10 active. shares compounds with dFosB act-1. activation, % at 24.9 µM. purified delta FosB, TAMRA-CDK5 oligo fluorescence polarization; normalised: neutral wells 0, positive control 100. AID 588690;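 active = highest replicate activation at or above 34% and every replicate reaching that threshold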;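 note: higher polarization means more probe DNA bound by delta FosB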
* hit, by the source's call.

Results for COCC(=O)Nc1nc2n(n1)C(c1ccccc1Cl)CC(c1ccc(OC)cc1)N2 (stereo not drawn) ?
SR-BI uptake up: -8; dFosB act-1: -4; CAL PDZ FP-1: -6; CAL PDZ FP-2: -1; SR-BI DiI inh: 8

What do the screens show for `COc1cc(/C=N/Nc2nc(Nc3ccccc3)nc(N3CCOCC3)n2)ccc1OC(=O)c1ccco1`?
SR-BI uptake up: -73; dFosB act-1: 54*; CAL PDZ FP-1: -6; CAL PDZ FP-2: -3; SR-BI DiI inh: 73*; dFosB act-2: 3

What do the screens show for `O=C(Cc1c(F)cccc1Cl)Nc1ccc(S(=O)(=O)Nc2nccs2)cc1`?
SR-BI uptake up: 1; dFosB act-1: -1; CAL PDZ FP-1: -1; CAL PDZ FP-2: -2; SR-BI DiI inh: -1

What do the screens show for `CCN(CC)CCNc1ccc(CO)c2sc3ccccc3c(=O)c12`?
SR-BI uptake up: -6; dFosB act-1: 4; CAL PDZ FP-1: 0; CAL PDZ FP-2: 1; SR-BI DiI inh: 6

How did COc1cccc2sc(N(CCN(C)C)C(=O)/C=C/c3cccs3)nc12 do in these assays?
SR-BI uptake up: -14; dFosB act-1: -6; CAL PDZ FP-1: -2; CAL PDZ FP-2: -3; SR-BI DiI inh: 14

Results for NS(=O)(=O)c1ccc(Nc2nc(-c3cccc([N+](=O)[O-])c3)cs2)cc1 ?
SR-BI uptake up: -64; dFosB act-1: -3; CAL PDZ FP-2: -1; SR-BI DiI inh: 64

How did CCOc1cc2[nH]c(=O)n(CCc3ccc(OC)c(OC)c3)c(=O)c2cc1OCC do in these assays?
SR-BI uptake up: -15; dFosB act-1: 25*; CAL PDZ FP-1: 4; CAL PDZ FP-2: -1; SR-BI DiI inh: 15; dFosB act-2: -13

How did CCC1CCCCN1CCCNC(=O)c1ccc(/C=C2/Sc3ccccc3NC2=O)cc1 (stereo not drawn) do in these assays?
SR-BI uptake up: -23; dFosB act-1: 38*; CAL PDZ FP-1: -13; CAL PDZ FP-2: -13; SR-BI DiI inh: 23; dFosB act-2: 0

What do the screens show for `Cc1cc(C)cc(OCC(=O)N(Cc2ccc(N(C)C)cc2)C2CCS(=O)(=O)C2)c1` (stereo not drawn)?
SR-BI uptake up: -13; dFosB act-1: -9; CAL PDZ FP-1: -5; CAL PDZ FP-2: -1; SR-BI DiI inh: 13

Results for CCOC(=O)c1sc(-c2ccc(Br)cc2)cc1N ?
SR-BI uptake up: -34; dFosB act-1: -6; CAL PDZ FP-2: -2; SR-BI DiI inh: 34

How did O=C(CNC(=O)c1ccc2ccccc2c1)OCC(=O)N1CCN(S(=O)(=O)c2ccc3ccccc3c2)CC1 do in these assays?
SR-BI uptake up: 47; dFosB act-1: 22*; CAL PDZ FP-1: -2; CAL PDZ FP-2: 0; SR-BI DiI inh: -47; dFosB act-2: -9

How did O=C1CC2(CCN(C(=O)c3c(F)cccc3F)CC2)Oc2ccccc21 do in these assays?
SR-BI uptake up: 3; dFosB act-1: -3; CAL PDZ FP-1: -3; CAL PDZ FP-2: -2; SR-BI DiI inh: -3

How did COc1ccc(-n2nc(C(=O)NCC(=O)Nc3cccc(Cl)c3)c3ccccc3c2=O)cc1OC do in these assays?
dFosB act-1: 100*; CAL PDZ FP-1: -5; CAL PDZ FP-2: -3; dFosB act-2: 7

What do the screens show for `Nc1nc(NCCO)nc(NCc2ccccc2)c1[N+](=O)[O-]`?
SR-BI uptake up: -8; dFosB act-1: 2; CAL PDZ FP-1: -2; CAL PDZ FP-2: 0; SR-BI DiI inh: 8

Results for O=c1c(C=NCC2CCCO2)c(-c2ccccc2)[nH]n1-c1ccc([N+](=O)[O-])cc1 (stereo not drawn) ?
dFosB act-1: -1; CAL PDZ FP-1: 0; CAL PDZ FP-2: -3

Results for O=C(COC(=O)C1CC2CCCC(C1)C2=O)Nc1ccccc1 (stereo not drawn) ?
SR-BI uptake up: -24; dFosB act-1: -4; CAL PDZ FP-1: 2; CAL PDZ FP-2: 0; SR-BI DiI inh: 24

Results for CC(C)C(=O)Nc1cccc(NC(=S)NC(=O)c2ccc(Cl)cc2)c1 ?
SR-BI uptake up: -42; dFosB act-1: 28*; CAL PDZ FP-1: -3; CAL PDZ FP-2: -1; SR-BI DiI inh: 42; dFosB act-2: 1

What do the screens show for `O=C(COC(=O)c1cc([N+](=O)[O-])ccc1NCCO)Nc1cccc(S(=O)(=O)N2CCCC2)c1`?
SR-BI uptake up: -31; dFosB act-1: 31*; CAL PDZ FP-1: -3; CAL PDZ FP-2: -2; SR-BI DiI inh: 31; dFosB act-2: 1
